From ChEMBL document CHEMBL5712901, “DOT1L inhibition blocks multiple myeloma cell proliferation by suppressing IRF4-MYC signaling” (2019)
Activity calls are given as the source filed them. No cut-off for these calls is given here.

Legend:
KMS-12-PE [1] = test: Effect on human KMS-12-PE cells assessed as decrease in MYC mRNA level at 1 uM for 6 days by qRT-PCR analysis; assay type: functional, cell-based; details: time 6.0 day
In short: (§1)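 qRT-PCR of MYC and IRF4 after 1 μM DOT1L inhibitor for 6 days. Normalized to ACTB; mean of 3 replications ± SEM.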

RPMI-8226 [2] = test: Induction of growth suppression in human RPMI-8226 cells assessed as reduction H3K79me3 at 1 uM for 3 days Western blot analysis; assay type: functional, cell-based; details: time 3.0 day
In short: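 RPMI-8226 cells treated with 1 μM DOT1L inhibitor or DMSO for 3 days. H3K79 methylation probed by Western blot with […].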

U-266 = test: Antiproliferative activity against human U-266 cells treated 3 days at 1 uM; assay type: functional, cell-based; details: time 3.0 day
In short: (§2)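 Cell lines in 6-well plates, 2 × 10^4 to 8 × 10^5 cells/well, exposed to DOT1L inhibitor at 0.25-1 μM or DMSO, with medium and drug refreshed every 3 days. Viability read with Cell Counting Kit-8 on a microplate reader. Values normalized to untreated cells; mean of 3 replications ± SEM.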

RPMI-8226 [3] = test: Effect on human RPMI-8226 cells assessed as change in PRDM1 mRNA level at 1 uM for 3 days by ChIP-qPCR analysis; assay type: functional, cell-based; details: time 3.0 day
In short: (§3)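 ChIP-qPCR for H3K79me2 at IRF4-MYC signaling genes after 1 μM inhibitor or DMSO for 3 days. Signal normalized to input DNA. An intergenic region 28 kb upstream of KLF2 served as negative control. Mean of 3 replications ± SEM.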

RPMI-8226 [4] = test: Induction of apoptosis in human RPMI-8226 cells assessed as late apoptotic cells at 1 uM for 6 days by annexin-V based propidium iodide staining based flow cytometric analysis (reference value: 10.5%); assay type: functional; details: time 6 day
KMS-12-BM [5] = test: Effect on human KMS-12-BM cells assessed as change in MYC mRNA level by qRT-PCR analysis; assay type: functional, cell-based
In short: (§4)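 Basal MYC and IRF4 mRNA in untreated cells measured by qRT-PCR. Normalized to ACTB; mean of 3 replications ± SEM.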

KMS-12-PE [6] = test: Effect on human KMS-12-PE cells assessed as change in IRF4 mRNA level by qRT-PCR analysis; assay type: functional, cell-based; in short: as §4
MM1.S [7] = test: Upregulation of IFN in human MM1.S cells assessed as increase in ISG15 gene at 1 uM for 6 days by qRT-PCR analysis; details: time 6.0 day
RPMI-8226 [8] = test: Upregulation of IFN in human RPMI-8226 cells assessed as increase in ISG15 gene at 1 uM for 6 days by qRT-PCR analysis; details: time 6.0 day
KMS-12-PE [9] = test: Effect on human KMS-12-PE cells assessed as change in MYC mRNA level by qRT-PCR analysis; assay type: functional, cell-based; in short: as §4
RPMI-8226 [10] = test: Induction of apoptosis in human RPMI-8226 cells assessed as viable cells at 1 uM for 3 days by annexin-V based propidium iodide staining based flow cytometric analysis (reference value: 91.2%); assay type: functional; details: RPMI-8226, 72 h, time 3 day, read-out: Activity
RPMI-8226 [11] = test: Induction of apoptosis in human RPMI-8226 cells assessed as viable cells at 1 uM for 6 days by annexin-V based propidium iodide staining based flow cytometric analysis (reference value: 79.0%); assay type: functional; details: RPMI-8226, 144 h, time 6 day, read-out: Activity
MM1.S [12] = test: Antiproliferative activity against human MM1.S cells treated 3 days at 1 uM; assay type: functional, cell-based; details: time 3.0 day; in short: as §2
MM1.S [13] = test: Induction of cell cycle arrest in human MM1.S cells assessed as increase in accumulation of cells at G0 phase at 1 uM for 6 days; assay type: functional, cell-based; details: time 6.0 day
In short: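 Flow cytometric cell cycle analysis of RPMI-8226 and MM.1S cells treated with 1 μM DOT1L inhibitor or DMSO for 6 days. Sub-G1, G0-G1 and S phase populations scored. Summary is from 3 replications, mean ± SEM.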

RPMI-8226 [14] = test: Induction of apoptosis in human RPMI-8226 cells assessed as late apoptotic cells at 1 uM for 3 days by annexin-V based propidium iodide staining based flow cytometric analysis (reference value: 2.43%); assay type: functional; details: time 3 day
MM1.S [15] = test: Induction of apoptosis in human MM1.S cells assessed as necrotic cells at 1 uM for 6 days by annexin-V based propidium iodide staining based flow cytometric analysis (reference value: 0.16%); assay type: functional; details: time 6 day
MM1.S [16] = test: Effect on human MM1.S cells assessed as change in IRF4 mRNA level at 1 uM for 3 days by ChIP-qPCR analysis; assay type: functional, cell-based; details: time 3.0 day; in short: as §3
KMS-11 = test: Antiproliferative activity against human KMS-11 cells treated 3 days at 1 uM; assay type: functional, cell-based; details: time 3.0 day; in short: as §2
MM1.S [17] = test: Induction of apoptosis in human MM1.S cells assessed as viable cells at 1 uM for 6 days by annexin-V based propidium iodide staining based flow cytometric analysis (reference value: 77.4%); assay type: functional; details: 144 h, time 6 day, read-out: Activity
RPMI-8226 [18] = test: Upregulation of IFN in human RPMI-8226 cells assessed as increase in IFI44 gene at 1 uM for 6 days by qRT-PCR analysis; details: time 6.0 day
MM1.S [19] = test: Upregulation of IFN in human MM1.S cells assessed as increase in IFIT1 gene at 1 uM for 6 days by qRT-PCR analysis; details: time 6.0 day
KMS-12-BM [20] = test: Effect on human KMS-12-BM cells assessed as decrease in IRF4 mRNA level at 1 uM for 6 days by qRT-PCR analysis; assay type: functional, cell-based; details: time 6.0 day; in short: as §1
KMS-12-BM [21] = test: Effect on human KMS-12-BM cells assessed as decrease in MYC mRNA level at 1 uM for 6 days by qRT-PCR analysis; assay type: functional, cell-based; details: time 6.0 day; in short: as §1
KMS-12-PE [22] = test: Antiproliferative activity against human KMS-12-PE cells treated 3 days at 1 uM; assay type: functional, cell-based; details: time 3.0 day; in short: as §2
KMS-12-BM [23] = test: Effect on human KMS-12-BM cells assessed as change in IRF4 mRNA level by qRT-PCR analysis; assay type: functional, cell-based; in short: as §4
MM1.S [24] = test: Induction of apoptosis in human MM1.S cells assessed as early apoptotic cells at 1 uM for 6 days by annexin-V based propidium iodide staining based flow cytometric analysis (reference value: 14.6%); assay type: functional; details: time 6 day
MM1.S [25] = test: Induction of apoptosis in human MM1.S cells assessed as viable cells at 1 uM for 3 days by annexin-V based propidium iodide staining based flow cytometric analysis (reference value: 94.3%); assay type: functional; details: 72 h, time 3 day, read-out: Activity
MM1.S [26] = test: Upregulation of IFN in human MM1.S cells assessed as increase in IFITM1 gene at 1 uM for 6 days by qRT-PCR analysis; assay type: functional, cell-based; details: time 6.0 day
RPMI-8226 [27] = test: Induction of apoptosis in human RPMI-8226 cells assessed as necrotic cells at 1 uM for 6 days by annexin-V based propidium iodide staining based flow cytometric analysis (reference value: 3.61%); assay type: functional; details: time 6 day
RPMI-8226 [28] = test: Induction of apoptosis in human RPMI-8226 cells assessed as necrotic cells at 1 uM for 3 days by annexin-V based propidium iodide staining based flow cytometric analysis (reference value: 3.40%); assay type: functional; details: time 3 day
KMS-12-BM [29] = test: Antiproliferative activity against human KMS-12-BM cells treated 3 days at 1 uM; assay type: functional, cell-based; details: time 3.0 day; in short: as §2

Row | Compound | Activity (KMS-12-PE [1]) | Activity (RPMI-8226 [2]) | Activity (U-266) | Activity (RPMI-8226 [3]) | Activity (RPMI-8226 [4]) [%] | Activity (KMS-12-BM [5]) | Activity (KMS-12-PE [6]) | Activity (MM1.S [7]) | Activity (RPMI-8226 [8]) | Activity (KMS-12-PE [9]) | viability at 1 µM (RPMI-8226 [10]) [%] | viability at 1 µM (RPMI-8226 [11]) [%] | Activity (MM1.S [12]) | Activity (MM1.S [13]) | Activity (RPMI-8226 [14]) [%] | Activity (MM1.S [15]) [%] | Activity (MM1.S [16]) | Activity (KMS-11) | viability at 1 µM (MM1.S [17]) [%] | Activity (RPMI-8226 [18]) | also measured
1 | CC(C)N(CCCNC(=O)Nc1ccc(C(C)(C)C)cc1)C[C@H]1O[C@@H](n2cc(Br)c3c(N)ncnc32)[C@H](O)[C@@H]1O | Active | Active | inactive | Active | 12.9 | Active | Active | Active | Active | Active | 77.8 | 60.9 | Active | Active | 8.85 | 0.21 | Active | Active | 42.4 | Active | Activity (MM1.S [19]): Active; Activity (KMS-12-BM [20]): Active; Activity (KMS-12-BM [21]): Active; Activity (KMS-12-PE [22]): inactive; Activity (KMS-12-BM [23]): Active; Activity (MM1.S [24]): 20.2%; viability at 1 µM (MM1.S [25]): 92.3%; Activity (MM1.S [26]): Active; Activity (RPMI-8226 [27]): 8.1%; Activity (RPMI-8226 [28]): 6.32%; Activity (KMS-12-BM [29]): Active
2 | CC(C)N(C[C@H]1O[C@@H](n2cnc3c(N)ncnc32)[C@H](O)[C@@H]1O)[C@H]1C[C@@H](CCc2nc3cc(C(C)(C)C)ccc3[nH]2)C1 [PINOMETOSTAT] | Active | Active | inactive | Active | 18.3 | Active | Active | Active | Active | Active | 76.6 | 63.5 | Active | Active | 9.83 | 0.05 | Active | Active | 52.8 | Active | Activity (MM1.S [19]): Active; Activity (KMS-12-BM [20]): Active; Activity (KMS-12-BM [21]): Active; Activity (KMS-12-PE [22]): inactive; Activity (KMS-12-BM [23]): Active; Activity (MM1.S [24]): 21.1%; viability at 1 µM (MM1.S [25]): 96.7%; Activity (MM1.S [26]): Active; Activity (RPMI-8226 [27]): 9.09%; Activity (RPMI-8226 [28]): 6.18%; Activity (KMS-12-BM [29]): Active
